What was measured:
[1] = Compounds were evaluated for their potential toxic effect on uninfected PHA-stimulated human Peripheral blood mononuclear (PBM) cells; type: ADME
Summary of the method: (§1)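 Uninfected cells were seeded in 10-fold serial drug dilutions: Vero at 5×10^3, CEM at 2.5×10^3 and PHA-stimulated PBM at 5×10^4 cells/well. Vero were incubated 3 days, CEM 4 days and PBM 5 days, at 37 °C in 5% CO2. MTT was added overnight, followed by solubilization for 5 h and reading at 570 nm. IC50 was derived by the median effect method.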

PBMC [2] = assay: (§2) Anti-HIV activity in Human peripheral blood mononuclear (PBM) cells; type: functional
Summary of the method: (§3)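 PHA-stimulated (2-3 days) human PBM cells from healthy seronegative donors, Ficoll-Hypaque isolated; bulk infection 1 h (HIV-1 LAI reference; xxBru clone), 100 TCID50/1×10^7 cells (flask) or 200 TCID50/6×10^5 cells/well; 10-fold serial dilutions; RPMI-1640, 16% FBS, IL-2, DEAE-dextran; 5 days 37 °C; supernatant RT activity (poly(rA)·oligo(dT), 3H-TTP); EC50/EC90 by median effect method.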

[3] = Compounds were evaluated for their potential toxic effect on uninfected PHA-stimulated human T-lymphoblastoid cell line (CEM); type: ADME; summary of the method: as §1
PBMC [4] = assay: as §2; type: functional, cell-based; summary of the method: as §3
[5] = Compounds were evaluated for their potential toxic effect on uninfected […] cells; type: ADME, cell-based; settings: Chlorocebus sabaeus; summary of the method: as §1
PBMC [6] = assay: Antiviral activity against wild type HIV virus(xxBRU) in Human peripheral blood mononuclear (PBM) cells; type: functional; summary of the method: as §3
PBMC [7] = assay: Antiviral activity against drug-resistant HIV-1 virus (M184v) in Human peripheral blood mononuclear (PBM) cells; type: functional
Summary of the method: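 PHA-stimulated (2-3 days) human PBM cells from seronegative donors infected 1 h in bulk with molecular clone HIV-1 M184Vpitt, then cultured with 10-fold serial compound dilutions in IL-2–supplemented RPMI-1640, 5 days, 37 °C, 5% CO2. Supernatant virus pelleted and assayed for RT activity (poly(rA)·oligo(dT), 3H-TTP, 2 h, 37 °C). EC50/EC90 from concentration-response curves by median effect method.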

SMILES | IC50 [1] | EC90 (PBMC [2]) | IC50 [3] | EC50 (PBMC [4]) | IC50 [5] | EC90 (PBMC [6]) | EC90 (PBMC [7])
Cc1cn([C@H]2C=C(F)[C@@H](CO)S2)c(=O)[nH]c1=O | > 100 µM | > 100 µM | > 100 µM | > 100 µM | > 100 µM | – | –
O=c1ccn([C@@H]2C=C(F)[C@H](CO)S2)c(=O)[nH]1 | > 100 µM | > 100 µM | > 100 µM | > 100 µM | > 100 µM | – | –
Nc1ccn([C@@H]2CS[C@H](CO)O2)c(=O)n1 [LAMIVUDINE] | – | – | – | – | – | 0.08 µM | –
Cc1cn([C@H]2C[C@H](N=[N+]=[N-])[C@@H](CO)O2)c(=O)[nH]c1=O [ZIDOVUDINE] | > 100 µM | 0.01 µM | 14.3 µM | – | 29 µM | 0.01 µM | 0.003 µM
Nc1ncnc2c1ncn2[C@H]1C=C(F)[C@@H](CO)S1 | > 100 µM | > 100 µM | > 100 µM | > 100 µM | > 100 µM | – | –
Nc1ccn([C@@H]2C=C(F)[C@H](CO)S2)c(=O)n1 | > 100 µM | 1.7 µM | > 100 µM | 0.13 µM | > 100 µM | 1.7 µM | > 100 µM
O=c1ccn([C@H]2C=C(F)[C@@H](CO)S2)c(=O)[nH]1 | > 100 µM | > 100 µM | > 100 µM | > 100 µM | > 100 µM | – | –
OC[C@H]1S[C@@H](n2cnc3c(O)ncnc32)C=C1F | > 100 µM | > 100 µM | > 100 µM | > 100 µM | > 100 µM | – | –
Nc1ccn([C@H]2C=C(F)[C@@H](CO)S2)c(=O)n1 | > 100 µM | > 100 µM | > 100 µM | > 100 µM | > 100 µM | – | –
Cc1cn([C@@H]2C=C(F)[C@H](CO)S2)c(=O)[nH]c1=O | > 100 µM | > 100 µM | ≥ 100 µM | > 100 µM | > 100 µM | – | –
Nc1ncnc2c1ncn2[C@@H]1C=C(F)[C@H](CO)S1 | > 100 µM | 57 µM | > 100 µM | 14.9 µM | > 100 µM | – | –
Nc1nc(=O)n([C@@H]2C=C(F)[C@H](CO)S2)cc1F | > 100 µM | 0.35 µM | > 100 µM | 0.031 µM | 88.1 µM | 0.35 µM | > 100 µM
Nc1nc(=O)n([C@H]2C=C(F)[C@@H](CO)S2)cc1F | > 100 µM | > 100 µM | > 100 µM | > 100 µM | > 100 µM | – | –
Nc1nc(O)c2ncn([C@H]3C=C(F)[C@@H](CO)S3)c2n1 | > 100 µM | > 100 µM | > 100 µM | 23.4 µM | > 100 µM | – | –
OC[C@@H]1S[C@H](n2cnc3c(O)ncnc32)C=C1F | > 100 µM | > 100 µM | > 100 µM | > 100 µM | > 100 µM | – | –
Nc1nc(O)c2ncn([C@@H]3C=C(F)[C@H](CO)S3)c2n1 | > 100 µM | > 100 µM | > 100 µM | 43.9 µM | > 100 µM | – | –

Source: ChEMBL document CHEMBL1148437, “Synthesis, structure-activity relationships, and mechanism of drug resistance of D- and L-beta-3'-fluoro-2',3'-unsaturated-4'-thionucleosides as anti-HIV agents” (J Med Chem, 2004)
